Measurements collected from several papers.
Compare with care: the assays were run in different laboratories.
Target: Serine/threonine-protein kinase N1 (PKN1, Homo sapiens, UniProt Q16512)

Nc1ncc2c(n1)-c1c([nH]c3ccc(C#CC4CC4)cc13)CCCC2  remaining binding (binding, competition with immobilised ligand; 1 µM): 78%
CCOCCn1cc(C(=O)Nc2ccc(-n3nc(-c4cccnc4)cc3C(F)(F)F)cn2)ccc1=O  remaining binding (cell-free assay, competition with immobilised ligand; 1 µM): 76%
N[C@@H]1CCN(c2nccc(-c3cnn4ncccc34)n2)C1  remaining binding (binding; 1 µM): 93%
COc1cnc(Nc2cccc(S(N)(=O)=O)c2)nc1N1CCN(c2ccccc2)CC1  remaining binding (binding, competition with immobilised ligand; 1 µM): 82%
CC1CCCN1c1nccc(-c2cnn3ncccc23)n1 (stereo not shown)  remaining binding (binding; 1 µM): 100%
COc1ncc2cc3ccccc3nc2c1C#N  remaining binding (cell-free assay, competition with immobilised ligand; 5 µM): 100%
CNC(=O)Nc1ccc2c(c1)[C@@]1(CC2)OC(=O)N(CC(=O)N(Cc2ccc(F)cc2)[C@@H](C)C(F)(F)F)C1=O  remaining binding (cell-free assay, competition with immobilised ligand; 1 µM): 98%
COc1cnc(Nc2cccc(S(N)(=O)=O)c2)nc1N1CCN(c2ccccc2)C(=O)C1  remaining binding (binding, competition with immobilised ligand; 1 µM): 98%
O=C(Nc1cnc(Oc2ccc(F)cc2)nc1)N1CCc2ncccc2[C@@H]1c1ccc(F)cc1  remaining binding (cell-free assay, competition with immobilised ligand; 1 µM): 95%
C[C@@H]1CCN(c2nccc(-c3cnn4ncccc34)n2)C1  remaining binding (binding; 1 µM): 84%
O=C(NCC1CCOCC1)c1n[nH]cc1NC(=O)c1c(F)cccc1F  remaining binding (binding, competition with immobilised ligand; 1 µM): 100%
C=CC(=O)N1CCC(C(=O)NCC(=O)N2CCN(c3nc(-c4cnc(N)nc4C(F)F)nc(N4CCOCC4)n3)CC2)CC1  remaining binding (binding, competition with immobilised ligand; 1 µM): 83%
O=C(NCCCN1CCOCC1)c1ccc(Nc2ncc(Cl)c(-c3ccc(Cl)s3)n2)cc1  remaining binding (binding, competition with immobilised ligand; 1 µM): 39%
CN(C)c1ncnc(-c2ccc3nc(Nc4cc(CN5CCN(C(=O)CC(F)(F)F)CC5)ccn4)[nH]c3c2)c1Cl  remaining binding (cell-free assay, competition with immobilised ligand; 1 µM): 100%
CN(C)c1ncc(F)c(-c2cnn3ncccc23)n1  remaining binding (binding; 1 µM): 100%
O=C(c1ccc(Nc2nccc(-c3cc4ccccc4s3)n2)cc1)N1CCC(N2CCCC2)CC1  remaining binding (binding, competition with immobilised ligand; 1 µM): 12%
FC(F)(F)Oc1cccc(-c2cnc3ccc(-c4ccncc4)nn23)c1  remaining binding (cell-free assay, competition with immobilised ligand; 5 µM): 67%
Cc1cc(C)c(-n2ccn3nc(-c4cccnc4)cc23)cc1NC(=O)c1cc(C#N)cc(S(F)(F)(F)(F)F)c1  remaining binding (cell-free assay, competition with immobilised ligand; 0.1 µM): 96.7%
CN(C)c1nccc(-c2cnc3ncccn23)n1  remaining binding (binding; 1 µM): 100%
COc1ccc2cc(OCC3(C(=O)O)CN(C(=O)c4ccc(F)cc4)C3)ccc2c1  remaining binding (cell-free assay, competition with immobilised ligand; 1 µM): 100%
O=C(c1ccc(Nc2ncc(Cl)c(-c3cc4ccccc4s3)n2)cc1)N1CCC(N2CCCC2)CC1  remaining binding (binding, competition with immobilised ligand; 1 µM): 3.4%
CN(c1nccc(-c2cnn3ncccc23)n1)C1CC1  remaining binding (binding; 1 µM): 100%
